Assay outcomes as filed in PubChem.
NadD block: inhibitors of S. aureus NadD, primary screen, biochemical, colorimetric, uHTS | Nicotinate-nucleotide adenylyltransferase NadD (Staphylococcus aureus N315) | purified NadD enzyme, colorimetric absorbance read-out | inhibition, % at 20 µM | actives 0.78% (n = 360,000); in the data active means inhibition above about 26%
Scp1 inh: Scp-1 phosphatase inhibitors, primary screen, biochemical, colorimetric, uHTS; actives 0.88% (n = 340,000); Carboxy-terminal domain RNA polymerase II polypeptide A small phosphatase 1 (Homo …; Recombinant Scp1, phosphopeptide, malachite green phosphate absorbance; inhibition, % at 20 µM;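 active means inhibition above about 50% at 20 µM, limit read from the data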
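assay system = SCP-1 phosphatase catalytic domain, residues 76-261 | buffer or medium = 50 mM Tris acetate pH 5.5, 0.005% Tween-20, 10 mM MgCl2 | incubation = enzyme reaction 45 min at room temperature, colour 5 min, stabilisation 30 min | signal = Phosphate-binding colour reagent, absorbance read at 630 nm | measure = % inhibition at 20 µM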
rCAG RNA binder: binders of r(CAG) RNA repeats, primary screen, biochemical, fluorescence; r(CAG) RNA repeat, TO-PRO-1 dye displacement fluorescence; inhibition, % at 3 µM; actives 1.3% (n = 370,000); AID 651821, 2012;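 active means inhibition above the plate cutoff, the mean of all test compounds on that plate plus 3 SD, cut at about 35% in these data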;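 further: higher means more dye released from RNA so lower well fluorescence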
LMPTP block: LMPTP phosphatase inhibitors, primary screen, biochemical, fluorescence intensity, uHTS; Low molecular weight phosphotyrosine protein phosphatase (Homo sapiens), P24666; recombinant LMPTP-A, OMFP fluorogenic substrate; inhibition, % at 20 µM; actives 0.22% (n = 360,000);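 active means compounds that cut the enzyme signal by at least half of the control window in the single-dose screen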
Target sequence (P24666 whole entry, looked up): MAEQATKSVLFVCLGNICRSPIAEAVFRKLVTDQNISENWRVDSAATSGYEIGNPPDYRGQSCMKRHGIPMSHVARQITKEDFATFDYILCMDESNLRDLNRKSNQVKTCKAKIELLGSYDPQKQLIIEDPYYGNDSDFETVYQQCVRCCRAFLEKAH
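test system = LMPTP-A | amount = 0.625 nM LMPTP-A final | reagent = fluorogenic phosphatase substrate OMFP at 400 µM final | incubation = 50 min at room temperature | benchmarks = no-enzyme low control, uninhibited high control | medium = Bis-Tris pH 6.0, DTT, detergent | signal = fluorescence intensity of OMFP turnover product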
STEP inh: STEP phosphatase inhibitors, primary screen, biochemical, fluorescence intensity, uHTS; recombinant STEP, OMFP fluorogenic substrate; inhibition, % at 20 µM; actives 0.25% (n = 360,000);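 active means inhibition at 20 µM, scaled per plate between control wells, above about 37%, limit read from the data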
Target sequence (P54829 whole entry, looked up): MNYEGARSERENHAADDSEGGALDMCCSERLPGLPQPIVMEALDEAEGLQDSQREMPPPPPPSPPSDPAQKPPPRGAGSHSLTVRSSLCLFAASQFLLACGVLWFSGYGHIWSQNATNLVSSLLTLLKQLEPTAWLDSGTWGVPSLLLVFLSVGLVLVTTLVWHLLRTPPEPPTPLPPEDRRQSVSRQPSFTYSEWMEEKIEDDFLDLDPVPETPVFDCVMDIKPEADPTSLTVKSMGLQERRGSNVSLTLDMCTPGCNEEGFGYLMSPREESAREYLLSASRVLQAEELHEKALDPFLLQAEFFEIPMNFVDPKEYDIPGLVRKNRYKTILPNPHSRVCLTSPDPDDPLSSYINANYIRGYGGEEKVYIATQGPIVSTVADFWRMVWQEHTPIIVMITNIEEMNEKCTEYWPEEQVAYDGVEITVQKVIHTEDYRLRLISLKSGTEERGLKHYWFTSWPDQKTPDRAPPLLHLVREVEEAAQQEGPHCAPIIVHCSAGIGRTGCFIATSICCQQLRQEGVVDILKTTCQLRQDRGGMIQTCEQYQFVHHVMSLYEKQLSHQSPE
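Material: STEP (striatal-enriched tyrosine phosphatase) enzyme, cell-free | Medium: 50 mM Bis-Tris pH 6.0 with 2.5 mM DTT and 0.005% Tween 20 | Read-out: Percent inhibition scaled to no-enzyme and uninhibited-enzyme controls, plate-pattern corrected | Signal: Fluorescence read at 480 nm ex / 540 nm em | Times: 20 min reaction, room temperature, in the dark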
Scp1 confirm: Scp-1 phosphatase inhibitors, retest, confirmation, biochemical, colorimetric, single concentration; shares compounds with Scp1 inh; recombinant SCP-1 catalytic domain, phosphate release, malachite green absorbance; inhibition, % at 20 µM; actives 61% (n = 2,500)
MG interference: colorimetric readout interference by compounds, confirmation, artefact control for Scp-1 inhibitor project, biochemical, single concentration. shares compounds with Scp1 inh. Colorimetric interference counterscreen, malachite green absorbance 630 nm. apparent inhibition (interference), % at 20 µM. 2,500 tested, under 10 active;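 further: compounds added after enzyme reaction finished so only phosphate colour detection is probed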
Scp1 DSF: Scp-1 binding by thermal shift, confirmation, orthogonal assay for Scp-1 inhibitor project, biophysical, differential scanning fluorimetry; shares compounds with Scp1 inh; Recombinant SCP1, Sypro Orange thermal shift Tm; thermal shift relative to vanadate control, % at 40 µM; actives 25% (n = 1,500); AID 540329, 2011;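 active means substances whose mean melting-temperature shift, as a percentage of the reference inhibitor's shift, reaches about 5.3%, limit read from the data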
Each line names hits and unclear results; the compound was inactive in the other large screens (follow-up assays come after a bar, where shown). This is a sample that favours compounds with a hit; in the whole collection about 2.6% have one here.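 How the source made its calls, unless noted: active means inhibition of at least 30% at 20 µM; inactive means the rest.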

C=CCn1c(O)c(N=NC(=O)CNC(=O)/C=C/c2ccco2)c2ccccc21	Scp1 inh 90 | Scp1 confirm 48 | MG interference inactive | Scp1 DSF inactive
COC(=O)[C@]12C[C@H](CC(=O)NCC3CCCCC3)C(=O)N(Cc3ccccc3)C1=C[C@H](C(C)C)O[C@@H]2C1CC1	none (no result: NadD block, Scp1 inh, LMPTP block, STEP inh)
CCCC(C)NC(=O)c1c2c(nc3ccccc13)CCC2 (stereo not drawn)	none
COc1cccc(CN(Cc2ccco2)C(c2ccc(F)cc2)c2nnnn2C(C)(C)C)c1 (stereo not drawn)	none
O=C(N/N=C/c1ccc(-c2ccccc2C(=O)O)o1)c1cccs1	Scp1 inh 52 | Scp1 confirm 71 | MG interference inactive | Scp1 DSF 6.5
O=C(O)c1ccc(N2C(=O)c3cccc4c(C(=O)O)ccc(c34)C2=O)cc1	Scp1 inh 72 | Scp1 confirm 45 | MG interference inactive | Scp1 DSF 12
CN(C)CC(=O)N[C@@H]1C[C@@H]2O[C@@H](CO)CC[C@@H]2O[C@@H]1CCc1ccc(C2=CCCCC2)cc1	none (no result: NadD block, Scp1 inh, LMPTP block, STEP inh)
Cc1cc(C)cc(C(=O)OCCCN(C)C2CN(Cc3cn(Cc4ccccc4Cl)nn3)S(=O)(=O)C2)c1 (stereo not drawn)	none (no result: NadD block, Scp1 inh, LMPTP block, STEP inh)
Cc1cccc(NC(=O)/C=C/c2ccc([N+](=O)[O-])s2)c1	none
COc1ccc2[nH]c(=O)cc(C(=O)O)c2c1	Scp1 inh 69 | Scp1 confirm 73 | MG interference inactive | Scp1 DSF inactive
Cc1ccnc(NC(c2ccccc2)c2ccc3cccnc3c2O)c1 (stereo not drawn)	none
O=C(COC(=O)/C=C/c1ccco1)Nc1ncc(C(F)(F)F)cc1Cl	Scp1 inh 76 | Scp1 confirm 56 | MG interference inactive | Scp1 DSF 6.1
O=C1N(c2ccccc2)CC2CC(c3ccccc3)N3CCCC123 (stereo not drawn)	none (no result: NadD block, Scp1 inh, LMPTP block, STEP inh)
O=C(CN1CCN(c2nc(-c3ccccc3)cs2)CC1)Nc1ccc(F)cc1F	none (no result: NadD block, Scp1 inh, LMPTP block, STEP inh)
Nn1c(SCC(=O)NC2CCCCC2)nnc1-c1cc(-c2ccccc2)n[nH]1	none (no result: NadD block, Scp1 inh, LMPTP block, STEP inh)
O=S1(=O)c2ccc(Br)cc2OC[C@H](Cc2ccccc2)N1Cc1cn(Cc2ccc(F)cc2)nn1	none (no result: NadD block, Scp1 inh, LMPTP block, STEP inh)
O=C(Nc1nc(-c2ccco2)c(-c2ccco2)s1)C1CC(=O)N(c2ccc3c(c2)OCCO3)C1 (stereo not drawn)	NadD block 72, Scp1 inh 82 | Scp1 confirm 57 | MG interference inactive | Scp1 DSF 13
Cn1c(SCC(=O)N/N=C/C=C\c2ccco2)nc2ccccc21	Scp1 inh 84 | Scp1 confirm 62 | MG interference inactive | Scp1 DSF inactive
Cc1cc(C)c2c(=N)c3ccccc3n(CCCCCCCCn3c4ccccc4c(=N)c4c(C)cc(C)nc43)c2n1	Scp1 inh 59, LMPTP block 87 | Scp1 confirm inactive | MG interference inactive
O=C(COc1ccccc1Cl)NCc1ccco1	none
COc1ccc(S(=O)(=O)N(C)C[C@H]2Oc3ccc(NS(=O)(=O)c4ccccc4)cc3C(=O)N([C@H](C)CO)C[C@@H]2C)cc1	Scp1 inh 59 | Scp1 confirm inactive | MG interference inactive
O=C(N/N=C/C(Cl)=C/c1ccccc1)c1ccc2c(c1)OCO2	Scp1 inh 101, LMPTP block 56 | Scp1 confirm 53 | MG interference inactive | Scp1 DSF inactive
O=[N+]([O-])c1ccc(Oc2ccc(S(=O)(=O)Nc3ccccc3)cc2)cc1	none (no result: rCAG RNA binder)
O=C(N/N=C/c1coc2ccccc2c1=O)c1ccccc1	none
Nc1cc(Cl)ccc1N1C(=O)CCC1=O	none
COc1ccc(NC(=O)CN(c2ccccc2)S(=O)(=O)N(C)C)cc1OC	Scp1 inh 76 | Scp1 confirm 69 | MG interference inactive | Scp1 DSF inactive
Cc1c(CCC(=O)NCCC(=O)O)c(=O)oc2cc3occ(-c4ccccc4)c3cc12	none
CCOC(=O)CC[C@@H]1CC[C@]2(CCCN(Cc3cccs3)C2)O1	none (no result: NadD block, Scp1 inh, LMPTP block, STEP inh)
O=C(CSc1nnc2scc(-c3ccccc3)n12)Nc1nsc(-c2ccccc2)n1	Scp1 inh 71 (no result: rCAG RNA binder) | Scp1 confirm 74 | MG interference inactive | Scp1 DSF inactive
O=C(COC(=O)Cc1ccc(Cl)cc1)NCc1ccco1	Scp1 inh 82 | Scp1 confirm 71 | MG interference inactive | Scp1 DSF inactive
CCOc1ccc(/C=C2\SC(=S)N(CCC(=O)Nc3cccc(C(=O)O)c3)C2=O)cc1	Scp1 inh 85.5, LMPTP block 73.6, STEP inh 54.4 | Scp1 confirm 60.7 | MG interference inactive | Scp1 DSF 37.3
COc1ccccc1NC(=O)c1c(NC(=O)CCC(=O)O)sc2c1CCCCC2	none
CC(C)(C)OC(=O)N1CCCC1C(=O)NCCc1ccccc1 (stereo not drawn)	Scp1 inh 97 | Scp1 confirm inactive | MG interference inactive
CC1CN(C(=O)c2cccc(S(=O)(=O)Nc3ccccc3Cl)c2)CC(C)O1 (stereo not drawn)	none
C=C(C)CCOC(=O)C(CC(=O)O)NCc1ccco1 (stereo not drawn)	Scp1 inh 86 | Scp1 confirm 67 | MG interference inactive | Scp1 DSF inactive
COc1ccc(OC)c(-c2nc3ccccc3nc2-c2ccccc2)c1	Scp1 inh 58.5 | Scp1 confirm inactive | MG interference inactive
COc1ccc(NC(=O)Nc2ccc3c(c2)C(=O)N([C@H](C)CO)C[C@H](C)[C@@H](CN(C)C(=O)Nc2ccccc2)O3)cc1	Scp1 inh 71 | Scp1 confirm inactive | MG interference inactive
Cc1ccc(NC(=O)CCNC(=O)c2ccccc2Cl)cc1S(=O)(=O)N1CCCCCC1	none
CN(C)S(=O)(=O)c1cccc(C(=O)OCC(=O)Nc2sccc2C(N)=O)c1	Scp1 inh 57 | Scp1 confirm inactive | MG interference inactive
O=C(NS(=O)(=O)c1ccccc1)c1cccc(Br)c1	Scp1 inh 62 | Scp1 confirm inactive | MG interference inactive
